According to ChEMBL document CHEMBL4831490, “Silyl resveratrol derivatives as potential therapeutic agents for neurodegenerative and neurological diseases” (Eur J Med Chem, 2021):
≈ marks a conversion by molar mass, not a printed value. Calls of active or inactive are those of the source. The calls are words filed in the database; no cut-off is given here.

Key:
RAW264.7 [1] = assay: Antiinflammatory activity in mouse RAW 264.7 cells assessed as decrease in LPS-induced TNF-alpha production at 10 uM measured after 24 hrs by ELISA; assay type: functional, cell-based
In short: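 RAW 264.7 macrophages, 5 × 10⁵ per well, given compound at 10 µM then stimulated with LPS (final 100 ng/mL). TNF-α in supernatants after 24 h measured by ELISA with capture/biotinylated detection antibody pairs.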

SH-SY5Y [2] = assay: Neuroprotective activity against H2O2-induced oxidative stress in human SH-SY5Y cells assessed as increase in cell viability at 10 uM pretreated with H2O2 for 10 mins followed by compound treatment and measured after 24 hrs by MTT assay; assay type: functional, cell-based
Danio rerio = organism: Danio rerio; assay: Neuroprotective activity against PTZ-induced neuronal damage in 5 dpf zebrafish AB larvae assessed as effect on AChE activity at 10 uM pretreated for 1 hr followed by removal of medium and subsequent addition of fresh medium containing PTZ and compounds measured after 6 hrs by Ellman's method; assay type: functional, organism-based; conditions: time 7.0 hrs
In short: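 Zebrafish AB larvae at 120 hpf, five per well, ten replicates, two independent experiments. Pretreated 1 h at 26 °C with compound (10 µM) in water with 0.1% DMSO, then after a media change kept 6 h at 26 °C with compound plus 5 mM PTZ. Physostigmine (20 µM) was the control inhibitor. Homogenate supernatant assayed by Ellman method; activity normalized to BCA protein, as % of control.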

[3] = Aqueous solubility of the compound; assay type: physicochemical
[4] = Toxicity in 3hpf zebrafish AB embryo assessed as median lethal dose measured 96 hpf; design: species or system Danio rerio; conditions: in vivo
In short: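 AB zebrafish embryos collected 3 hpf, 20 per well in E3 medium with graded compound concentrations, kept at 28.5 °C to 96 hpf. LC50 was fitted as a sigmoid to mortality. NOEC/LOEC used >20% mortality as the effect. Negative control was 0.1% DMSO in triplicate; DEAB (0.1 µM–1 mM) served as positive control.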

[5] = Toxicity in 3hpf zebrafish AB embryo assessed as LOAEL measured 96 hpf; design: species or system Danio rerio; conditions: in vivo, 96 h
In short: (§1)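 Zebrafish AB embryos collected at 3 hpf, 20 per well, in E3 medium with graded compound concentrations. Incubated 28.5 °C for 93 h further (to 96 hpf), mortality scored. NOEC/LOEC defined by mortality above 20%. Controls: 0.1% DMSO, three replicates; DEAB at 5 concentrations.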

[6] = Toxicity in 3hpf zebrafish AB embryo assessed as NOAEL measured 96 hpf; design: species or system Danio rerio; conditions: in vivo, 96 h; in short: as §1
[7] = Stability of the compound in human SH-SY5Y cells assessed as parent compound remaining measured after 72 hrs; assay type: ADME; conditions: read-out: Stability
In short: (§2)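 Compound incubated 72 h in PBS 1x (pH 7.4) or in SH-SY5Y culture medium; percentage of compound remaining determined.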

[8] = Stability of the compound in PBS buffer assessed as parent compound remaining measured after 72 hrs; assay type: physicochemical; conditions: read-out: Stability; in short: as §2
SH-SY5Y [9] = assay: Cytotoxicity against human SH-SY5Y cells assessed as reduction in cell viability at 10 uM measured after 24 hrs by MTT assay relative to control; assay type: cell-based
In short: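 SH-SY5Y cells grown in DMEM-F12 with 10% iFBS on collagen-pretreated plates; 2 × 10⁴ cells per well, left 24 h before compound in DMSO (final 1% DMSO) at 1, 10 and 100 µM. Viability by MTT 24 h after addition; mean and SD of at least eight readings from various experiments.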

RAW264.7 [10] = assay: Antiinflammatory activity in mouse RAW 264.7 cells assessed as decrease in LPS-induced IL-6 production at 10 uM measured after 24 hrs by ELISA; assay type: functional, cell-based
In short: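 RAW 264.7 macrophages, 5 × 10⁵ per well, compound added then stimulated with LPS (final 100 ng/mL) or left unstimulated; IL-6 in supernatant measured after 24 h by sandwich ELISA with capture/biotinylated detection antibodies.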

SH-SY5Y [11] = assay: Neuroprotective activity against H2O2-induced oxidative stress in human SH-SY5Y cells assessed as increase in cell viability at 100 uM pretreated with H2O2 for 10 mins followed by compound treatment and measured after 24 hrs by MTT assay relative to control; assay type: functional
Mus musculus [12] = assay: Neuroprotective activity in C57BL/6 mouse model of 3-NP-induced intoxication assessed as reduction in truncal dystonia at 20 mg/kg, ip measured after 5 days relative to control; assay type: functional; design: scale not given: the % may be the effect or the level left; conditions: time 5 day, in the assay text read “overall motor score” for “truncal dystonia”
In short: (§3)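 C57BL/6 mice, 12 weeks old, n = 7 per group. 3-NP given i.p. twice daily, 10 h apart: 4 × 20, 4 × 40, 2 × 60 mg/kg (cumulative 360 mg/kg over 5 days). Compound 20 mg/kg i.p. in 13% hydroxypropyl-β-cyclodextrin with 2% Tween-80, given just before each morning 3-NP dose. Weight and motor scoring done before injections, last one 3 h after final 3-NP dose. Rotarod latency to fall read after the 360 mg/kg cumulative dose.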

Mus musculus [13] = assay: Neuroprotective activity in C57BL/6 mouse model of 3-NP-induced intoxication assessed as effect on body weight at 20 mg/kg, ip measured after 5 days (91.4 %); assay type: functional; conditions: time 5 day; in short: as §3
[14] = Hydrolytic stability of the compound in mouse serum assessed as parent compound remaining measured after 1 hr; assay type: ADME, cell-free; conditions: read-out: Stability
In short: (§4)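 Hydrolytic stability measured in mouse serum at 1 h and 24 h.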

Mus musculus [15] = assay: Neuroprotective activity in C57BL/6 mouse model of 3-NP-induced intoxication assessed as reduction in IL6 production at 20 mg/kg, ip by sandwich ELISA
Mus musculus [16] = assay: Immunosuppressive activity in MOG (35 to 55 residues)/pertussis toxin-induced experimental autoimmune encephalomyelitis C57BL/6 mouse model assessed as reduction in clinical scores at 20 mg/kg, ip starting from 20 days post disease progression and administered for 2 weeks; assay type: functional, organism-based
Mus musculus [17] = assay: Antioxidant activity in C57BL/6 mouse model of 3-NP-induced oxidative stress assessed as increase in SOD2 mRNA expression at 20 mg/kg, ip by qRT-PCR method; assay type: functional, organism-based; in short: as §3
Mus musculus [18] = assay: Neuroprotective activity in C57BL/6 mouse model of 3-NP-induced intoxication assessed as improvement in latency to fall at 20 mg/kg, ip by rotarod test relative to control; assay type: functional; in short: as §3
[19] = Hydrolytic stability of the compound in mouse serum assessed as parent compound remaining measured after 24 hrs; assay type: ADME, cell-free; conditions: read-out: Stability; in short: as §4
RAW264.7 [20] = assay: Antiinflammatory activity in mouse RAW 264.7 cells assessed as inhibition of LPS-induced nitric oxide production at 10 uM measured after 24 hrs by Griess reagent assay; assay type: functional, cell-based
In short: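 NO in 24 h culture supernatants of LPS-stimulated RAW 264.7 cells (compound 10 µM, LPS final 100 ng/mL) estimated indirectly as nitrite concentration.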

| Structure (SMILES) | Activity (RAW264.7 [1]) | Activity (SH-SY5Y [2]) | LC50 at 96 h [4] | LOAEL [5] | NOAEL [6] | also measured |
| --- | --- | --- | --- | --- | --- | --- |
| CC(C)(C)[Si](C)(C)Oc1cc(/C=C/c2ccc(O)cc2)cc(O[Si](C)(C)C(C)(C)C)c1 | Active | Active |  |  |  |  |
| Oc1ccc(/C=C/c2cc(O)cc(O)c2)cc1 [RESVERATROL] |  |  | > 1000 µM | > 1000 µM | 1000 µM | Activity (Danio rerio): Active; solubility [3]: 50 µg/mL (≈ 219 µM) |
| CCCC(=O)Oc1ccc(/C=C/c2cc(O[Si](CC)(CC)CC)cc(O[Si](CC)(CC)CC)c2)cc1 |  |  | 407 µM | 1000 µM | 100 µM |  |
| CC(C)[Si](Oc1ccc(/C=C/c2cc(O[C@@H]3O[C@H](CO)[C@@H](O)[C@H](O)[C@H]3O)cc(O[Si](C(C)C)(C(C)C)C(C)C)c2)cc1)(C(C)C)C(C)C |  |  | > 1000 µM | 1000 µM | 1000 µM | remaining at 72 h [7]: > 80%; remaining at 72 h [8]: > 80% |
| CC(C)(C)[Si](C)(C)Oc1ccc(/C=C/c2cc(O)cc(O[Si](C)(C)C(C)(C)C)c2)cc1 | Active | Active |  |  |  |  |
| CC(C)(C)[Si](C)(C)Oc1cc(O)cc(/C=C/c2ccc(O)cc2)c1 |  | Active |  |  |  | Activity (SH-SY5Y [9]): > 50% |
| CC(C)[Si](Oc1cc(/C=C/c2ccc(O[C@H]3O[C@@H](CO)[C@H](O)[C@@H](O)[C@@H]3O)cc2)cc(O[Si](C(C)C)(C(C)C)C(C)C)c1)(C(C)C)C(C)C |  |  | > 1000 µM | 1000 µM | 1000 µM |  |
| CC(C)[Si](Oc1cc(/C=C/c2ccc(O)cc2)cc(O[Si](C(C)C)(C(C)C)C(C)C)c1)(C(C)C)C(C)C |  | Active |  |  |  | Activity (Danio rerio): Active; Activity (RAW264.7 [10]): Active; Activity (SH-SY5Y [11]): 100%; remaining at 72 h [7]: > 80%; remaining at 72 h [8]: > 80% |
| CC[Si](CC)(CC)Oc1ccc(/C=C/c2cc(O)cc(O)c2)cc1 | Active |  |  |  |  |  |
| CC(C)[Si](Oc1ccc(/C=C/c2cc(O)cc(O[Si](C(C)C)(C(C)C)C(C)C)c2)cc1)(C(C)C)C(C)C | Active | Active | > 1000 µM | 1000 µM | > 1000 µM | Activity (RAW264.7 [10]): Active |
| CCNC(=O)Oc1ccc(/C=C/c2cc(O[Si](C(C)C)(C(C)C)C(C)C)cc(O[Si](C(C)C)(C(C)C)C(C)C)c2)cc1 |  |  |  | 1000 µM | 1000 µM |  |
| CC(C)[Si](Oc1ccc(/C=C/c2cc(O)cc(O)c2)cc1)(C(C)C)C(C)C |  | Active |  |  |  | Activity (SH-SY5Y [9]): > 50% |
| CC[Si](CC)(CC)Oc1cc(O)cc(/C=C/c2ccc(O)cc2)c1 | Active |  |  |  |  |  |
| CCCCCCCC(=O)OC[C@H]1O[C@@H](Oc2cc(/C=C/c3ccc(O[Si](C(C)C)(C(C)C)C(C)C)cc3)cc(O[Si](C(C)C)(C(C)C)C(C)C)c2)[C@H](O)[C@@H](O)[C@@H]1O |  |  | 407 µM | 1000 µM | 100 µM |  |
| CCCCCCCC(=O)OC[C@@H]1O[C@H](Oc2ccc(/C=C/c3cc(O[Si](C(C)C)(C(C)C)C(C)C)cc(O[Si](C(C)C)(C(C)C)C(C)C)c3)cc2)[C@@H](O)[C@H](O)[C@H]1O |  |  | 407 µM | 1000 µM | 100 µM | Activity (Danio rerio): Active; Activity (Mus musculus [12]): 26.5%; Activity (Mus musculus [13]): 94.8%; remaining at 1 h [14]: 75%; Activity (Mus musculus [15]): Active; Activity (Mus musculus [16]): Active; Activity (Mus musculus [17]): Active; remaining at 72 h [7]: > 80%; Activity (Mus musculus [18]): 10%; remaining at 24 h [19]: 15%; remaining at 72 h [8]: > 80% |
| CCCCCCCC(=O)OC[C@H]1O[C@@H](Oc2cc(O)cc(/C=C/c3ccc(O)cc3)c2)[C@H](O)[C@@H](O)[C@@H]1O | Active |  |  | 10 µM | 1 µM |  |
| CC[Si](CC)(CC)Oc1ccc(/C=C/c2cc(O)cc(O[Si](CC)(CC)CC)c2)cc1 | Active | Active | 380 µM | 1000 µM | 100 µM | Activity (Danio rerio): Active |
| CC[Si](CC)(CC)Oc1cc(/C=C/c2ccc(O)cc2)cc(O[Si](CC)(CC)CC)c1 | Active |  | 475 µM | 1000 µM | 100 µM | Activity (Danio rerio): Active; inhibition (RAW264.7 [20]): Active |
| CC(C)[Si](Oc1cc(O)cc(/C=C/c2ccc(O)cc2)c1)(C(C)C)C(C)C |  | Active |  |  |  | Activity (SH-SY5Y [9]): > 50% |
